Test results taken from ChEMBL document CHEMBL3758154, “Rotenoids, Flavonoids, and Chalcones from the Root Bark of Millettia usaramensis” (J Nat Prod, 2015).

What was measured:
Plasmodium falciparum [1] = assay: Antiplasmodial activity against chloroquine-sensitive Plasmodium falciparum 3D7 assessed as inhibition of parasite growth at 100 uM after 72 hrs by DAPI staining-based confocal microscopic analysis; format: functional; conditions: 3D7, 72 h
MDA-MB-231 = assay: Cytotoxicity against human MDA-MB-231 cells assessed as cell viability after 72 hrs by Alamar Blue assay; format: functional, cell-based; conditions: MDA-MB-231, 72 h
Method in brief: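 MDA-MB-231 cells in DMEM with 10% FBS, 2 mM L-glutamine, penicillin and streptomycin were seeded at 10 000 cells/well and grown 24 h. Medium was replaced with drug or vehicle (0.1% or 1.0% DMSO) for 72 h. Viability was read by Alamar Blue absorbance at 570 nm (600 nm reference) as % of vehicle control, from six replicates in at least six independent experiments.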

Plasmodium falciparum [2] = assay: Antiplasmodial activity against chloroquine-resistant Plasmodium falciparum Dd2 assessed as inhibition of parasite growth at 100 uM after 72 hrs by DAPI staining-based confocal microscopic analysis; format: functional; conditions: Dd2, 72 h
Plasmodium falciparum [3] = assay: Antiplasmodial activity against chloroquine-sensitive Plasmodium falciparum 3D7 assessed as inhibition of parasite growth after 72 hrs by DAPI staining-based confocal microscopic analysis; format: functional, organism-based; conditions: 3D7, 72 h
Method in brief: (§1)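 Sorbitol-synchronized asexual P. falciparum in human O+ erythrocytes (RPMI, Hepes, hypoxanthine, 5% human serum, AlbuMAX II), ring stage at 2% parasitemia, 0.3% hematocrit. Three-step log dilutions from 40 μM top, 0.4% DMSO final. 72 h at 37 °C, 5% CO2. Saponin/Triton X/EDTA/DAPI stain overnight, confocal imaging counts parasites.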

Plasmodium falciparum [4] = assay: Antiplasmodial activity against chloroquine-resistant Plasmodium falciparum Dd2 assessed as inhibition of parasite growth after 72 hrs by DAPI staining-based confocal microscopic analysis; format: functional, organism-based; conditions: Dd2, 72 h; method in brief: as §1
[5] = Cytotoxicity against HEK293 cells assessed as cell viability at 20 uM after 72 hrs by resazurin-based plate reader analysis; conditions: human, read-out: Activity
[6] = Cytotoxicity against HEK293 cells assessed as cell viability at 40 uM after 72 hrs by resazurin-based plate reader analysis; conditions: human, read-out: Activity
Method in brief: (§2)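 HEK293 cells grown in DMEM with 10% FCS, seeded at 2000 cells/well and left overnight to adhere at 37 °C, 5% CO2. Compounds were tested at a final 40 μM in 0.4% DMSO. After 72 h exposure, 44 μM resazurin in serum-free DMEM was added for 4−6 h and fluorescence read at 530/595 nm. Growth was normalised to 5 μM puromycin and 0.4% DMSO controls, with IC50 from variable-slope nonlinear regression.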

HEK293 = assay: Cytotoxicity against HEK293 cells assessed as cell viability after 72 hrs by resazurin-based plate reader analysis; conditions: Homo sapiens, HEK293, 72 h; method in brief: as §2
Plasmodium falciparum [7] = assay: Antiplasmodial activity against chloroquine-resistant Plasmodium falciparum Dd2 assessed as inhibition of parasite growth at 40 uM after 72 hrs by DAPI staining-based confocal microscopic analysis; format: functional; conditions: Dd2, 72 h; method in brief: as §1

O=C1c2ccc3c(c2O[C@@H]2COc4cc5c(cc4[C@@]12O)OCO5)OCO3
inhibition at 100 µM (Plasmodium falciparum [1]): 99% | IC50 (MDA-MB-231): 87.3 µM | inhibition at 100 µM (Plasmodium falciparum [2]): 90%

CC1(C)C=Cc2c(ccc3c2O[C@@H]2COc4cc5c(cc4[C@]2(O)C3=O)OCO5)O1
IC50 (MDA-MB-231): 61.7 µM

COc1ccc2c(c1CC=C(C)C)O[C@@H]1COc3cc4c(cc3[C@@]1(O)C2=O)OCO4
IC50 (MDA-MB-231): 25.7 µM

O[C@@H]1c2ccc3c(c2O[C@@H]2COc4cc5c(cc4[C@@]12O)OCO5)OCO3
IC50 (MDA-MB-231): > 279 µM

COc1cc2c(cc1-c1coc3c4c(ccc3c1=O)OC(C)(C)C=C4)OCO2
inhibition at 100 µM (Plasmodium falciparum [1]): 94% | inhibition at 100 µM (Plasmodium falciparum [2]): 81%

CC1(C)C=Cc2c(ccc3c2O[C@@H]2COc4cc5c(cc4[C@@]2(O)C3=O)OCO5)O1
inhibition at 100 µM (Plasmodium falciparum [1]): 28% | IC50 (MDA-MB-231): 101 µM | inhibition at 100 µM (Plasmodium falciparum [2]): 29%

CC(C)=CCC/C(C)=C/COc1ccc(/C=C/C(=O)c2ccc(O)cc2O)cc1
IC50 (Plasmodium falciparum [3]): 3.67 µM | IC50 (Plasmodium falciparum [4]): 6.97 µM

CC(C)=CCC/C(C)=C/COc1ccc(/C=C/CO)cc1
IC50 (MDA-MB-231): 207 µM

CC(C)=CCC/C(C)=C/COc1ccc(C(=O)/C=C/c2ccc(O)cc2)c(O)c1
IC50 (MDA-MB-231): 126 µM

C[C@H]1[C@@H](O)O[C@@H]2O[C@@]3(C)CC[C@H]4[C@H](C)CC[C@@H]1[C@@]24OO3 [ARTENIMOL]
viability at 72 h, 20 µM [5]: 50% | viability at 72 h, 40 µM [6]: 54% | IC50 (Plasmodium falciparum [3]): 0.0001 µM | IC50 (Plasmodium falciparum [4]): 0.000146 µM

C[C@H]1[C@H](OC(=O)CCC(=O)O)O[C@@H]2O[C@@]3(C)CC[C@H]4[C@H](C)CC[C@@H]1[C@@]24OO3 [ARTESUNATE]
viability at 72 h, 20 µM [5]: 73% | IC50 (Plasmodium falciparum [3]): 0.0005 µM | IC50 (Plasmodium falciparum [4]): 0.000443 µM

CCN(CC)CCCC(C)Nc1ccnc2cc(Cl)ccc12 (configuration not stated) [CHLOROQUINE]
viability at 72 h, 40 µM [6]: 51%

COc1ccc(C[C@H](N)C(=O)N[C@H]2[C@@H](O)[C@H](n3cnc4c(N(C)C)ncnc43)O[C@@H]2CO)cc1 [PUROMYCIN]
IC50 (Plasmodium falciparum [3]): 0.0227 µM | IC50 (HEK293): 0.361 µM | IC50 (Plasmodium falciparum [4]): 0.0452 µM

CCc1nc(N)nc(N)c1-c1ccc(Cl)cc1 [PYRIMETHAMINE]
viability at 72 h, 40 µM [6]: 75% | inhibition at 40 µM (Plasmodium falciparum [7]): 62%

COc1ccc2nc3cc(Cl)ccc3c(Nc3cc(CN4CCCC4)c(O)c(CN4CCCC4)c3)c2n1 [PYRONARIDINE]
IC50 (Plasmodium falciparum [3]): 0.0036 µM | IC50 (Plasmodium falciparum [4]): 0.00751 µM

COc1cc2c(cc1OC)[C@]1(O)C(=O)c3ccc4c(c3O[C@@H]1CO2)C=CC(C)(C)O4 [TEPHROSIN]
IC50 (Plasmodium falciparum [3]): 13.3 µM | IC50 (Plasmodium falciparum [4]): 12.1 µM
